What was measured:
[1] = test system: Calf thymus DNA; test: CT-DNA binding required to produce a 50% drop in fluorescence of DNA-bound ethidium.; type: nucleic-acid assay; details: Bos taurus
Method in brief: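 Ethidium displacement from calf thymus DNA in 10 mM Na2HPO4, 10 mM NaH2PO4, 1 mM EDTA, pH 7.0, containing 1.26 μM ethidium bromide and 1 μM CT-DNA. Drug added serially from ~5 mM DMSO stock; 20 °C; fluorescence excitation 546 nm, emission 595 nm. C50 = drug concentration lowering DNA-bound ethidium fluorescence by 50%, mean of three determinations.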

[2] = test system: HT-29; test: In vitro cytotoxic potency against HT-29 (human colon adenocarcinoma) cell line.; type: functional, cell-based
[3] = test system: LoVo; test: Cytotoxicity activity on LoVo human adenocarcinoma cell line after 144 hr of drug exposure; type: functional, cell-based
Method in brief: (§1)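 LoVo (sensitive) and LoVo/Dx (resistant) human colon adenocarcinoma cells seeded at 2.5 × 10^5 cells/mL medium; drug solutions added to culture.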

[4] = test system: LoVo; test: Cytotoxicity activity on LoVo human adenocarcinoma cell line after 1 hr of drug exposure; type: functional, cell-based
Method in brief: (§2)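 LoVo (sensitive) and LoVo/Dx (resistant) human colon adenocarcinoma cells seeded at 2.5 × 10^5 cells/mL medium; drug solutions added to culture. IC50 = drug concentration inhibiting cell growth by 50%, assays in triplicate.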

[5] = test system: LoVo; test: Cytotoxicity activity on LoVo/Dx human adenocarcinoma cell line after 1 hr of drug exposure; type: functional, cell-based; method in brief: as §2
[6] = test system: LoVo; test: Cytotoxicity activity on LoVo/Dx human adenocarcinoma cell line after 144 hr of drug exposure; type: functional, cell-based; method in brief: as §1
[7] = test system: DU-145; test: Percent growth of NCI cell line, prostate: DU-145 exposed for 48 hr at 10e-4 concentration; type: functional, Homo sapiens
Method in brief: (§3)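 NCI panel cell lines exposed 48 h to 10^-8, 10^-6 and 10^-4 M drug; read-out is percent growth at each concentration.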

[8] = test system: NCI-H460; test: Percent growth of NCI cell line, lung-nsc: NCI-H460 exposed for 48 hr at 10e-4 concentration; type: functional, Homo sapiens; method in brief: as §3
[9] = test system: 786-0; test: Percent growth of NCI cell line, renal: 786-0 exposed for 48 hr at 10e-4 concentration; type: functional, Homo sapiens; method in brief: as §3
[10] = test system: LOX IMVI; test: Percent growth of NCI cell line, melanoma: LOX IMVI exposed for 48 hr at 10e-4 concentration; type: functional, Homo sapiens; method in brief: as §3
[11] = test system: DU-145; test: Percent growth of NCI cell line, prostate: DU-145 exposed for 48 hr at 10e-8 concentration; type: functional, Homo sapiens; method in brief: as §3
[12] = test system: OVCAR-4; test: Percent growth of NCI cell line, ovarian: OVCAR-4 exposed for 48 hr at 10e-8 concentration; type: functional, Homo sapiens; method in brief: as §3
[13] = test system: OVCAR-4; test: Percent growth of NCI cell line, ovarian: OVCAR-4 exposed for 48 hr at 10e-6 concentration; type: functional, Homo sapiens; method in brief: as §3
[14] = test system: DU-145; test: Percent growth of NCI cell line, prostate: DU-145 exposed for 48 hr at 10e-6 concentration; type: functional, Homo sapiens; method in brief: as §3
[15] = test system: SNB-19; test: Percent growth of NCI cell line, CNS: SNB-19 exposed for 48 hr at 10e-6 concentration; type: functional, Homo sapiens; method in brief: as §3
[16] = test system: SNB-19; test: Percent growth of NCI cell line, CNS: SNB-19 exposed for 48 hr at 10e-8 concentration; type: functional, Homo sapiens; method in brief: as §3
[17] = test system: HCT-15; test: Percent growth of NCI cell line, colon: HCT-15 exposed for 48 hr at 10e-8 concentration; type: functional, Homo sapiens; method in brief: as §3
[18] = test system: LOX IMVI; test: Percent growth of NCI cell line, melanoma: LOX IMVI exposed for 48 hr at 10e-6 concentration; type: functional, Homo sapiens; method in brief: as §3
[19] = test system: MCF7; test: Percent growth of NCI cell line, breast: MCF-7 exposed for 48 hr at 10e-8 concentration; type: functional, Homo sapiens; method in brief: as §3
[20] = test system: OVCAR-4; test: Percent growth of NCI cell line, ovarian: OVCAR-4 exposed for 48 hr at 10e-4 concentration; type: functional, Homo sapiens; method in brief: as §3
[21] = test system: LOX IMVI; test: Percent growth of NCI cell line, melanoma: LOX IMVI exposed for 48 hr at 10e-8 concentration; type: functional, Homo sapiens; method in brief: as §3
[22] = test system: 786-0; test: Percent growth of NCI cell line, renal: 786-0 exposed for 48 hr at 10e-8 concentration; type: functional, Homo sapiens; method in brief: as §3
[23] = Percent growth of NCI cell line, leucemia K562 exposed for 48 hr at 10e-6 concentration; type: functional, Homo sapiens; method in brief: as §3
[24] = test system: HCT-15; test: Percent growth of NCI cell line, colon: HCT-15 exposed for 48 hr at 10e-6 concentration; type: functional, Homo sapiens; method in brief: as §3
[25] = Percent growth of NCI cell line, leucemia K562 exposed for 48 hr at 10e-8 concentration; type: functional, Homo sapiens; method in brief: as §3
[26] = test system: NCI-H460; test: Percent growth of NCI cell line, lung-nsc: NCI-H460 exposed for 48 hr at 10e-6 concentration; type: functional, Homo sapiens; method in brief: as §3
[27] = test system: NCI-H460; test: Percent growth of NCI cell line, lung-nsc: NCI-H460 exposed for 48 hr at 10e-8 concentration; type: functional, Homo sapiens; method in brief: as §3
[28] = test system: HCT-15; test: Percent growth of NCI cell line, colon: HCT-15 exposed for 48 hr at 10e-4 concentration; type: functional, Homo sapiens; method in brief: as §3
[29] = test system: MCF7; test: Percent growth of NCI cell line, breast: MCF-7 exposed for 48 hr at 10e-4 concentration; type: functional, Homo sapiens; method in brief: as §3
[30] = test system: MCF7; test: Percent growth of NCI cell line, breast: MCF-7 exposed for 48 hr at 10e-6 concentration; type: functional, Homo sapiens; method in brief: as §3
[31] = test system: 786-0; test: Percent growth of NCI cell line, renal: 786-0 exposed for 48 hr at 10e-6 concentration; type: functional, Homo sapiens; method in brief: as §3
[32] = Percent growth of NCI cell line, leucemia K562 exposed for 48 hr at 10e-4 concentration; type: functional, Homo sapiens; method in brief: as §3
[33] = test system: SNB-19; test: Percent growth of NCI cell line, CNS: SNB-19 exposed for 48 hr at 10e-4 concentration; type: functional, Homo sapiens; method in brief: as §3

O=C1c2c(O)ccc(O)c2C(=O)c2c(NCCNCCO)ccc(NCCNCCO)c21
C50 [1]: 0.037 µM

CN(C)CCCn1c(=O)c2ccc3c4c(nn3CCN(C)C)c3ccccc3n(c1=O)c24
IC50 [2]: 37 nM
C50 [1]: 0.12 µM

CN(C)CCCn1nc2c3ccccc3n3c(=O)n(CCN(C)C)c(=O)c4ccc1c2c43
IC50 [2]: 68 nM
C50 [1]: 0.12 µM

COc1ccc2c(c1)c1nn(CCCN(C)C)c3ccc4c(=O)n(CCN(C)C)c(=O)n2c4c13
IC50 [2]: 37 nM
C50 [1]: 0.037 µM

CN(C)CCn1c(=O)c2ccc3c4c(nn3CCN3CCCCC3)c3ccccc3n(c1=O)c24
IC50 [2]: 4.1 nM
C50 [1]: 0.05 µM

COc1cccc2c1C(=O)c1c(O)c3c(c(O)c1C2=O)C[C@@](O)(C(=O)CO)C[C@@H]3O[C@H]1C[C@H](N)[C@H](O)[C@H](C)O1 [DOXORUBICIN]
IC50 [3]: 24 nM
IC50 [4]: 860 nM
IC50 [5]: 9700 nM
IC50 [6]: 2400 nM

CN(C)CCn1c(=O)c2ccc3c4c(nn3CCN(C)C)c3cc([N+](=O)[O-])ccc3n(c1=O)c24
IC50 [2]: 0.98 nM
Growth [7]: -94%
Growth [8]: -94%
Growth [9]: -99%
Growth [10]: -89%
Growth [11]: 82%
Growth [12]: 57%
Growth [13]: -55%
Growth [14]: -16%
IC50 [3]: 16 nM
Growth [15]: 2%
Growth [16]: 75%
IC50 [4]: 520 nM
Growth [17]: 68%
Growth [18]: 5%
Growth [19]: 81%
Growth [20]: -96%
Growth [21]: 79%
Growth [22]: 36%
Growth [23]: 6%
IC50 [5]: 190 nM
Growth [24]: -4%
IC50 [6]: 13 nM
C50 [1]: 0.07 µM
Growth [25]: 82%
Growth [26]: -19%
Growth [27]: 47%
Growth [28]: -89%
Growth [29]: -93%
Growth [30]: -12%
Growth [31]: -25%
Growth [32]: -38%
Growth [33]: -93%

CN(C)CCn1c(=O)c2ccc3c4c(nn3CCN(C)C)c3cc(O)ccc3n(c1=O)c24
IC50 [2]: 39 nM
Growth [7]: -50%
Growth [8]: -74%
Growth [9]: -82%
Growth [10]: -79%
Growth [11]: 71%
Growth [12]: 70%
Growth [13]: -19%
Growth [14]: 0%
IC50 [3]: 11 nM
Growth [15]: -1%
Growth [16]: 65%
IC50 [4]: 220 nM
Growth [17]: 85%
Growth [18]: -48%
Growth [19]: 60%
Growth [20]: -60%
Growth [21]: 63%
Growth [22]: 43%
Growth [23]: 7%
IC50 [5]: 80 nM
Growth [24]: 21%
IC50 [6]: 170 nM
C50 [1]: 0.056 µM
Growth [25]: 84%
Growth [26]: -23%
Growth [27]: 71%
Growth [28]: -68%
Growth [29]: -64%
Growth [30]: -17%
Growth [31]: -11%
Growth [32]: -66%
Growth [33]: -72%

CN(C)CCCn1nc2c3cc(O)ccc3n3c(=O)n(CCN(C)C)c(=O)c4ccc1c2c43
IC50 [2]: 61 nM
C50 [1]: 0.0066 µM

From ChEMBL document CHEMBL1135709, “2,6-Di(omega-aminoalkyl)-2,5,6,7-tetrahydropyrazolo[3,4,5-mn]pyrimido[5,6,1-de]acridine-5,7-diones: novel, potent, cytotoxic, and DNA-binding agents” (J Med Chem, 2002)
